{"data": "Experimental data gathered from unrelated publications"}
{"Compound": "COc1ccc(NC(=O)c2c(Nc3ccccc3)sc(C(=O)NN=Cc3ccc(Cl)cc3)c2NC(C)=O)cc1", "target or system": "HepG2", "test": "cell growth or viability, SRB", "conditions": "0.1 µM, 48 h", "measurement": "viability", "result": "92.3%"}
{"Compound": "Cn1nccc1-c1nc(N2CCC(c3ccccn3)C2)c2ccccc2n1 (stereo not shown)", "target or system": "Trypanosoma cruzi", "test": "parasite growth, imaging", "system": "U2OS", "conditions": "intracellular, amastigote", "measurement": "IC50", "result": "16400 nM"}
{"Compound": "CCOC(=O)c1ccc(-n2c(C)cc(C)c(C#N)c2=O)cc1", "target or system": "HepG2", "test": "cell growth or viability, MTT", "conditions": "12.5 µM, 24 h", "measurement": "viability", "result": "76.1%"}
{"Compound": "Fc1cccc(Nc2nc(-c3ccccn3)nc3ccccc23)c1", "target or system": "Trypanosoma cruzi", "test": "parasite growth, imaging", "system": "U2OS", "conditions": "intracellular, amastigote", "measurement": "IC50", "result": "1500 nM"}
{"Compound": "COc1ccc(NC(=O)c2c(Nc3ccccc3)sc(C#N)c2NC(=O)CNc2ccccc2)cc1", "target or system": "HepG2", "test": "cell growth or viability, SRB", "conditions": "1 µM, 48 h", "measurement": "viability", "result": "88.6%"}
{"Compound": "Nc1sc(-c2ccccc2)cc1C(=O)NCc1ccccc1", "target or system": "Mycobacterium tuberculosis", "test": "microbial growth, resazurin", "system": "H37RV", "measurement": "MIC", "result": "325 µM"}
{"Compound": "COc1ccc(NC(=O)c2c(Nc3ccccc3)sc(C#N)c2NC(=O)CNc2ccc(Cl)cc2)cc1", "target or system": "HepG2", "test": "cell growth or viability, SRB", "conditions": "1 nM, 48 h", "measurement": "viability", "result": "99.1%"}
{"Compound": "CCOC(=O)c1c(NC(=O)c2c(F)c(F)c(F)c(F)c2F)sc2c1CCCC2", "target or system": "Mycobacterium tuberculosis", "test": "microbial growth, resazurin", "system": "H37RV", "measurement": "MIC", "result": "< 50 µM"}
{"Compound": "Oc1ccc(-c2nc(N3CCC(c4ccccn4)C3)c3ccccc3n2)cc1 (stereo not shown)", "target or system": "Trypanosoma cruzi", "test": "parasite growth, imaging", "system": "U2OS", "conditions": "intracellular, amastigote", "measurement": "IC50", "result": "1130 nM"}
{"Compound": "CCCCNC(=O)c1c(N)sc2c1CCN(CC)C2", "target or system": "Mycobacterium tuberculosis", "test": "microbial growth, resazurin", "system": "H37RV", "conditions": "7 days", "measurement": "MIC", "result": "> 300 µM"}
{"Compound": "CCOC(=O)c1ccc(-n2c(C)cc(/C=C/c3ccc(OCC)cc3)c(C#N)c2=O)cc1", "target or system": "HepG2", "test": "cell growth or viability, MTT", "conditions": "25 µM, 24 h", "measurement": "viability", "result": "72%"}
{"Compound": "COc1ccc(NC(=O)c2c(Nc3ccccc3)sc(C#N)c2NC(=O)CNc2ccc(O)cc2)cc1", "target or system": "HepG2", "test": "cell growth or viability, SRB", "conditions": "1 µM, 48 h", "measurement": "viability", "result": "77.2%"}
{"Compound": "Nc1sc(-c2ccccc2)cc1C(=O)NC12CC3CC(CC(C3)C1)C2", "target or system": "Mycobacterium tuberculosis", "test": "microbial growth, resazurin", "system": "H37RV", "measurement": "MIC", "result": "> 200 µM"}
